Reference: ChEMBL document CHEMBL5634206, “Chiral hydroxymethyl-1H,3H-pyrrolo[1,2-c]thiazoles: the search for selective p53-activating agents for colorectal cancer therapy” (RSC Med Chem, 2024)

How the values were obtained:
[1] = test system: HCT-116; assay: Antiproliferative activity against wildtype p53 expressing human HCT-116 cells assessed as inhibition of cell growth incubated for 48 hrs by SRB assay; type: functional, cell-based
How it was run: (§1)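 Isogenic HCT116 p53+/+ and p53−/− pair from B. Vogelstein, grown as monolayers in RPMI-1640 with 2 mM L-glutamine and 10% heat-inactivated FBS at 37 °C, 5% CO2. Cells seeded at 5 × 10^3 per well for 24 h, then given serial dilutions from 0.2 to 50 μM for 48 h. IC50 read by sulforhodamine B staining.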

[2] = test system: HCT-116; assay: Antiproliferative activity against human HCT-116 cells expressing p53-/- assessed as inhibition of cell growth incubated for 48 hrs by SRB assay; type: functional, cell-based; how it was run: as §1
[3] = test system: MDA-MB-231; assay: Antiproliferative activity against human MDA-MB-231 cells assessed as inhibition of cell growth incubated for 48 hrs by SRB assay; type: functional, cell-based; settings: MDA-MB-231, 48 h
How it was run: (§2)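 MDA-MB-231 and PANC-1 cells grown in high-glucose DMEM (4.5 g L−1) with L-glutamine, sodium pyruvate and 10% heat-inactivated FBS at 37 °C, 5% CO2. After seeding 5 × 10^3 cells per well for 24 h, cells received serial dilutions of 0.2–50 μM for 48 h. IC50 by SRB. Mean ± SD of 3 independent experiments.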

[4] = test system: PANC-1; assay: Antiproliferative activity against human PANC-1 cells assessed as inhibition of cell growth incubated for 48 hrs by SRB assay; type: functional, cell-based; settings: PANC-1, 48 h; how it was run: as §2
[5] = test system: A-375; assay: Antiproliferative activity against human A-375 cells assessed as inhibition of cell growth incubated for 48 hrs by SRB assay; type: functional, cell-based; settings: A-375, 48 h
How it was run: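 A375 melanoma cells grown as monolayers in RPMI-1640 with 2 mM L-glutamine and 10% heat-inactivated FBS at 37 °C, 5% CO2. Seeded at 5 × 10^3 cells per well for 24 h, then exposed to serial dilutions (0.2–50 μM) for 48 h. IC50 determined by SRB. Mean ± SD of 3 independent experiments.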

[6] = Selectivity ratio of IC50 for antiproliferative activity against human HCT-116 cells expressing p53-/- to IC50 for antiproliferative activity against wildtype p53 expressing human HCT-116 cells; type: functional
[7] = test system: HCT-116; assay: Potency index, ratio of test compound IC50 to MANIO IC50 for antiproliferative activity against wildtype p53 expressing human HCT-116 cells assessed as inhibition of cell growth incubated for 48 hrs by SRB assay
[8] = Homo sapiens, HCT-116, 48 h, read-out: IC50

SMILES	IC50 [1, 8] [µM]	IC50 [2, 8] [µM]	IC50 [3] [µM]	IC50 [4] [µM]	IC50 [5] [µM]	IC50 ([1]; hct-116)	IC50 ([2]; hct-116)	Ratio IC50 [6]	Ratio IC50 [7]
Cc1c(CO)c(CO)c2n1[C@H](c1ccccc1)SC2(C)C	24.3	22.2	–	–	–	–	–	–	–
Cc1c(CO)c(CO)c2n1[C@@H](c1ccc(F)cc1)SC2	4.43	32.5	> 50	20.2	36.1	–	–	–	–
OCc1cn2c(c1CO)CS[C@@H]2c1ccccc1	20.3	> 50	–	–	–	–	–	–	–
Cc1c(CO)c(CO)c2n1[C@@H](Cc1ccccc1)SC2	16.3	29.1	–	–	–	–	–	–	–
Cc1c(CO)cc2n1CSC2	28.3	> 50	–	–	–	–	–	–	–
COc1cc([C@H]2SCc3c(CO)c(CO)c(C)n32)cc(OC)c1OC	> 50	> 50	–	–	–	–	–	–	–
Cc1c(CO)c(CO)c2n1[C@@H](c1cccc3ccccc13)SC2	–	–	–	–	–	Not Determined(Insoluble)	Not Determined(Insoluble)	–	–
Cc1cc(CO)c2n1[C@H](c1ccccc1)SC2	0.14	18.1	> 50	> 50	> 50	–	–	129	–
Cc1c(CO)c(CO)c2n1[C@@H](c1cccc3cccnc13)SC2	7.5	> 50	> 50	17.4	24.4	–	–	–	–
OCc1nn2c(c1CO)CSC2	> 50	> 50	–	–	–	–	–	–	–
Cc1c(CO)cc2n1[C@H](c1ccccc1)SC2	0.99	4.33	24.1	35	11.8	–	–	–	–
COc1ccc([C@H]2SCc3c(CO)c(CO)c(C)n32)cc1	4.61	> 50	> 50	> 50	> 50	–	–	–	–
Cc1c(CO)c(CO)c2n1[C@@H](c1ccc(O)cc1)SC2	16.6	> 50	–	–	–	–	–	–	–
Cc1c(CO)c(CO)c2n1[C@H](c1ccccc1)SC2	–	48.2	> 50	42.1	13.2	–	–	~50	–
Cc1c(CO)c(CO)c2n1[C@@H](c1ccccc1)SC2	5.11	51.8	> 50	33.1	14.5	–	–	–	5
COc1ccc([C@@H]2SCc3c(CO)c(CO)c(C)n32)cc1	1.47	23.5	16.6	> 50	22.8	–	–	–	–
Cc1c(CO)c(CO)c2n1[C@H](C)SC2	31.4	42.7	–	–	–	–	–	–	–
Cc1c(CO)c(CO)c2n1[C@@H](c1ccccc1)S(=O)(=O)C2	> 15	> 50	–	–	–	–	–	–	–
Cc1c(CO)cc2n1[C@@H](c1ccccc1)SC2	6.68	> 50	> 50	> 50	39.5	–	–	–	–
Cc1cc(CO)c2n1[C@@H](c1ccccc1)SC2	29.3	> 50	–	–	–	–	–	–	–
Cc1c(CO)c(CO)c2n1[C@@H](C)SC2	33.3	46.2	–	–	–	–	–	–	–
